Reference: ChEMBL document CHEMBL4152262, “Design, synthesis and evaluation of novel multi-target-directed ligands for treatment of Alzheimer's disease based on coumarin and lipoic acid scaffolds” (Eur J Med Chem, 2018)

Key:
[1] = system: PC-12; assay: Neuroprotection against H2O2-induced cell death in rat PC12 cells assessed as cell viability at 50 uM preincubated for 3 hrs followed by H2O2 stimulation measured after 2 hrs by MTT assay (reference value: 25.2 to 41.8%); assay type: functional; details: read-out: Activity
[2] = target: Acetylcholinesterase (Electrophorus electricus, UniProt O42275); assay: Inhibition of electric eel AChE using acetylthiocholine iodide as substrate pretreated for 5 mins followed by substrate addition by Ellman's method
[3] = Inhibition of soybean 15-LOX assessed as reduction in conversion of linoleic acid to 13-hydroperoxylinoleic acid by spectrophotometric method; design: species or system Glycine max
Procedure, shortened: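 Soybean lipoxygenase type 1-B (final 167 U/mL) with compound (DMSO stock diluted in 0.1 M phosphate buffer pH 8) and linoleic acid (134 mM in ethanol) at room temperature. Formation of 13-hydroperoxylinoleic acid followed spectrophotometrically at 234 nm.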

[4] = system: PC-12; assay: Neuroprotection against H2O2-induced cell death in rat PC12 cells assessed as cell viability at 10 uM preincubated for 3 hrs followed by H2O2 stimulation measured after 2 hrs by MTT assay (reference value: 25.2 to 41.8%); assay type: functional; details: read-out: Activity
[5] = system: PC-12; assay: Neuroprotection against H2O2-induced cell death in rat PC12 cells assessed as cell viability at 1 uM preincubated for 3 hrs followed by H2O2 stimulation measured after 2 hrs by MTT assay (reference value: 25.2 to 41.8%); assay type: functional; details: read-out: Activity
[6] = system: PC-12; assay: Neuroprotection against H2O2-induced cell death in rat PC12 cells assessed as cell viability at 5 uM preincubated for 3 hrs followed by H2O2 stimulation measured after 2 hrs by MTT assay (reference value: 25.2 to 41.8%); assay type: functional; details: read-out: Activity
[7] = target: Cholinesterase (Equus caballus, UniProt P81908); assay: Inhibition of equine serum BuChE using butyrylthiocholine iodide as substrate pretreated for 5 mins followed by substrate addition by Ellman's method
Procedure, shortened: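 Ellman assay with horse serum BuChE (5 IU/mL) in 0.1 M phosphate buffer pH 8.0 with DTNB. Compound was preincubated with enzyme 5 min, then butyrylthiocholine iodide was added. Absorbance read at 412 nm. IC50 from a log concentration vs % inhibition curve; triplicate runs.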

[8] = system: PC-12; assay: Neuroprotection against H2O2-induced cell death in rat PC12 cells assessed as cell viability at 0.1 uM preincubated for 3 hrs followed by H2O2 stimulation measured after 2 hrs by MTT assay (reference value: 25.2 to 41.8%); assay type: functional; details: read-out: Activity
[9] = system: PC-12; assay: Neuroprotection against H2O2-induced cell death in rat PC12 cells assessed as increase in cell viability preincubated for 3 hrs followed by H2O2 stimulation measured after 2 hrs by MTT assay; assay type: functional, cell-based
[10] = system: PC-12; assay: Neuroprotection against H2O2-induced cell death in rat PC12 cells assessed as cell viability at 20 uM preincubated for 3 hrs followed by H2O2 stimulation measured after 2 hrs by MTT assay (reference value: 25.2 to 41.8%); assay type: functional; details: read-out: Activity

Acetylcholinesterase, sequence (O42275 whole entry): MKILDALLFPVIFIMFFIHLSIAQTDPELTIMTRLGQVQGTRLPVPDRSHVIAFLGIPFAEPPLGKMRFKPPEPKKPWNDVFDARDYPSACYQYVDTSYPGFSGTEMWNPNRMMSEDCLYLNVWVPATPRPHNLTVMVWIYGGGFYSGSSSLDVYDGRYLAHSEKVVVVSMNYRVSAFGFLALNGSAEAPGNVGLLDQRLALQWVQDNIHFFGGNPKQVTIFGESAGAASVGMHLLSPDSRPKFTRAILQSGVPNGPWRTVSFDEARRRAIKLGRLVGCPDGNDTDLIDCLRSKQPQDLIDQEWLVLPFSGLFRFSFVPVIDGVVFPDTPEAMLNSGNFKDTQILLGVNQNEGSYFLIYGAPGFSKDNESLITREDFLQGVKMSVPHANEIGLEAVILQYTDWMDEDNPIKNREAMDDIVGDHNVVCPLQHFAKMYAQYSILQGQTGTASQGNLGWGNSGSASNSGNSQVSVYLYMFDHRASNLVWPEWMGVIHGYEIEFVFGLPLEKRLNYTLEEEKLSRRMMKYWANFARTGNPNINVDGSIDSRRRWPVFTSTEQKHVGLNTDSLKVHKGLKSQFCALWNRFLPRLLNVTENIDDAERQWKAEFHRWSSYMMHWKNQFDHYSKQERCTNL
Cholinesterase, sequence (P81908 whole entry): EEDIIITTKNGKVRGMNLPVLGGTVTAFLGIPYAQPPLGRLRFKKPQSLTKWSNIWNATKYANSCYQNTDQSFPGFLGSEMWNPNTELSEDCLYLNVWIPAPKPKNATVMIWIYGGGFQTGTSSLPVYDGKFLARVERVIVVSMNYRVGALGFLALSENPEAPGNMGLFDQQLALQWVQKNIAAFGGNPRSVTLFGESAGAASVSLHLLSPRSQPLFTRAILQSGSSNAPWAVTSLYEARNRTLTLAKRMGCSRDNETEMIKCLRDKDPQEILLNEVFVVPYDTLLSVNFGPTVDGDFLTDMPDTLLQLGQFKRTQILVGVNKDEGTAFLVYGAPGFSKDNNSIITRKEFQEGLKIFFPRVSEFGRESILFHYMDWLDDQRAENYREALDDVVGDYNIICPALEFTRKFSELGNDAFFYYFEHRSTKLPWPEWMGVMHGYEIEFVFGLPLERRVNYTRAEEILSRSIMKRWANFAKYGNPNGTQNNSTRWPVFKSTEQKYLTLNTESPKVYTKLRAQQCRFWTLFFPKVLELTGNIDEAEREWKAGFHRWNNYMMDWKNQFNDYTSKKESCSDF

SMILES	viability at 50 µM [1] [%]	IC50 [2] [µM]	IC50 [3] [µM]	viability at 10 µM [4] [%]	viability at 1 µM [5] [%]	viability at 5 µM [6] [%]	IC50 [7] [µM]	viability at 0.1 µM [8] [%]	Activity [9]	viability at 20 µM [10] [%]
O=C(CCCCC1CCSS1)NCc1cn(CCCCCOc2ccc3ccc(=O)oc3c2)nn1 (configuration not stated)	84.9	70.6	> 100	71.3	57.2	64.5	> 100	46.3	Dose-dependent effect	78.5
O=C(CCCCC1CCSS1)NCc1cn(CCCCOc2ccc3cc(-c4ccc(Br)cc4)c(=O)oc3c2)nn1 (configuration not stated)	47.6	> 100	> 100	42.6	37.4	40.5	> 100	34.2	Dose-dependent effect	45
O=C(CCCCC1CCSS1)NCc1cn(CCCOc2ccc3cc(-c4ccc(Br)cc4)c(=O)oc3c2)nn1 (configuration not stated)	74.7	46.5	> 100	63.3	42.8	57.3	> 100	39.5	Dose-dependent effect	69.1
O=C(CCCCC1CCSS1)NCc1cn(CCCOc2ccc3ccc(=O)oc3c2)nn1 (configuration not stated)	43.5	66.7	> 100	40	37.2	39.2	> 100	37.8	Dose-dependent effect	42.2
O=C(CCCCC1CCSS1)NCc1cn(CCCCCOc2ccc3cc(-c4ccc(Cl)c(Cl)c4)c(=O)oc3c2)nn1 (configuration not stated)	66.2	> 100	> 100	59.4	50.6	54.8	7.8	39.7	Dose-dependent effect	65.5
O=C(CCCCC1CCSS1)NCc1cn(CCCOc2ccc3cc(-c4ccc(Cl)cc4)c(=O)oc3c2)nn1 (configuration not stated)	79.4	> 100	> 100	67.8	49.3	60.6	> 100	40.9	Dose-dependent effect	75.6
O=C(CCCCC1CCSS1)NCc1cn(CCCOc2ccc3cc(-c4ccc(Cl)c(Cl)c4)c(=O)oc3c2)nn1 (configuration not stated)	54.8	> 100	> 100	49.6	42.4	44.7	73.5	38.1	Dose-dependent effect	51.2
O=C(CCCCC1CCSS1)NCc1cn(CCCCCOc2ccc3cc(-c4ccccc4)c(=O)oc3c2)nn1 (configuration not stated)	17.7	> 100	> 100	26.3	30.7	28	> 100	35.5	–	20.7
O=C(CCCCC1CCSS1)NCc1cn(CCCCOc2ccc3cc(-c4ccccc4)c(=O)oc3c2)nn1 (configuration not stated)	20.5	> 100	> 100	30.5	34.8	32.8	> 100	38.6	–	26
O=C(CCCCC1CCSS1)NCc1cn(CCCOc2ccc3cc(-c4ccccc4)c(=O)oc3c2)nn1 (configuration not stated)	23.1	> 100	> 100	29.1	31.9	29.8	> 100	33.9	–	27.2
